In paper PMC2191409 (The Journal of Experimental Medicine, 1994):

Tested on: MZ2-MEL.61 cells (D-) expressing HLA-A1
Experiment: Peptide sensitization assay
Format: cell-based, human
Conditions: CTL clone 20/38
In short: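 Target cells (MZ2-MEL.61, antigen-loss D− variant, HLA-A1+) were 51Cr-labelled for 1 h at 37°C and washed extensively. 1,000 cells/well were preincubated 30 min at 37°C with various concentrations of synthetic test peptide (>90% HPLC purity; stock in 0.02 M PBS). CTL 20/38 were then added in equal volume at E/T 10:1. Chromium release was read after 4 h at 37°C. D+ and D− MZ2-MEL cells without peptide served as reference.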

EVDPIGHVY [MAGE-6 derived peptide]
Recognition by the anti-MZ2-D CTL clone: not recognized
